Test results taken from ChEMBL document CHEMBL1129360, “Carbocyclic nucleosides as inhibitors of human tumor necrosis factor-alpha production: effects of the stereoisomers of (3-hydroxycyclopentyl)adenines” (J Med Chem, 1996).

How the values were obtained:
Homo sapiens [1] = species on record: Homo sapiens; test: in vitro inhibitory activity was measured against interleukin-6 (IL-6) production; type: functional, organism-based
Outline: (§1)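 Human peripheral blood mononuclear cells from normal volunteers were separated by density gradient. Adherent monocyte/macrophages were kept after 1 h and lifted with RPMI-1640/0.2% EDTA/5% FCS. Compounds in PBS (0.16, 0.8, 4.0, 20.0, 100 µM) were added to the cells 15 min before LPS. Cells were incubated 18 h at 37 °C, 5% CO2. Supernatant TNF-α, IL-1β and IL-6 were measured by specific ELISA, giving IC50.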

Homo sapiens [2] = species on record: Homo sapiens; test: in vitro inhibitory activity was measured against interleukin-1-beta (IL1-beta) production; type: functional; outline: as §1
Mus musculus [3] = test: Protective effects against lethal injections of D-galactosamine sensitized Lipopolysaccharide challenged (LD100) CF1 mice (100 mg/kg IP in PBS); type: functional
Outline: (§2)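 Female CF1 mice were fasted overnight, then given compound at 100 mg/kg ip in PBS 1 h before an ip challenge of D-galactosamine (20 mg) plus S. enteritidis LPS (15-250 ng). The LPS LD100 was set for each shipment of mice, and the challenge was at LD100 or 3× LD100. Mice were refed after challenge and survival was scored at 8 h. PBS vehicle served as control.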

Mus musculus [4] = test: D-galactosamine sensitized mice were given 3 times the LD100 dose of LPS (100 mg/kg IP in PBS); type: functional; outline: as §2
Homo sapiens [5] = species on record: Homo sapiens; test: In vitro inhibitory activity was measured against tumor necrosis factor-alpha production; type: functional; outline: as §1

| Structure (SMILES) | IC50 (Homo sapiens [1]) [µM] | IC50 (Homo sapiens [2]) [µM] | Survival (Mus musculus [3]) [%] | Survival (Mus musculus [4]) [%] | IC50 (Homo sapiens [5]) [µM] |
| --- | --- | --- | --- | --- | --- |
| Nc1ncnc2c1ncn2[C@H]1CC[C@H](O)C1 | > 100 | > 100 | 63 | 0 | 16 |
| CC(=O)CCCCn1c(=O)c2c(ncn2C)n(C)c1=O [PENTOXIFYLLINE] | > 100 | > 100 | 66 | 0 | 33 |
| Nc1ncnc2c1ncn2[C@@H]1CC[C@@H](O)C1 | > 100 | 76 | 100 | 100 | 9 |
| Nc1ncnc2c1ncn2[C@@H]1O[C@H](CO)[C@@H](O)[C@H]1O [ADENOSINE] | > 100 | > 100 | 0 | 0 | 6 |
| Nc1ncnc2c1ncn2[C@H]1CC[C@@H](O)C1 | > 100 | > 100 | 88 | 0 | 40 |
| Nc1ncnc2c1ncn2[C@@H]1CC[C@H](O)C1 | > 100 | > 100 | 50 | 0 | 18 |
